Measured values taken from ChEMBL document CHEMBL1147902, “Phosphonoxins: rational design and discovery of a potent nucleotide anti-Giardia agent” (Bioorg Med Chem Lett, 2007).
Converted amounts (≈) assume the structure as drawn.

Test system: Giardia intestinalis
Experiment: Cyst formation in Giardia lamblia WB6 at 10 uM relative to control
Conditions: Giardia duodenalis

| Compound | level, % of control at 10 µM [%] |
| --- | --- |
| CC(=O)OCCN(CCO)CCP(=O)(O)OC[C@H]1O[C@@H](Cn2ccc(=O)[nH]c2=O)[C@H](O)[C@@H]1O | 35.6 |
| O=c1ccn(C[C@@H]2O[C@H](COP(=O)(O)CCCN3C[C@H](O)[C@@H](O)C3)[C@@H](O)[C@H]2O)c(=O)[nH]1 | 22.9 |
| NCP(=O)(O)OC[C@H]1O[C@@H](n2ccc(=O)[nH]c2=O)[C@H](O)[C@@H]1O | 34.4 |
| O=C1[C@@H](O)[C@H](O)C(=O)N1CCP(=O)(O)OC[C@H]1O[C@@H](Cn2ccc(=O)[nH]c2=O)[C@H](O)[C@@H]1O | 28.7 |
| NCCP(=O)(O)OC[C@H]1O[C@@H](n2ccc(=O)[nH]c2=O)[C@H](O)[C@@H]1O | 14.9 |
| O=c1ccn(C[C@@H]2O[C@H](COP(=O)(O)CCN3C[C@H](O)[C@@H](O)C3)[C@@H](O)[C@H]2O)c(=O)[nH]1 | 5.73 |
| O=c1ccn(C[C@@H]2O[C@H](COP(=O)(O)CCN(CCO)CCO)[C@@H](O)[C@H]2O)c(=O)[nH]1 | 72.2 |
| O=c1ccn(C[C@@H]2O[C@H](COP(=O)(O)COCCN3C[C@@H](O)[C@H](O)C3)[C@@H](O)[C@H]2O)c(=O)[nH]1 | 17.2 |
| CC(=O)OCCN(CCOC(C)=O)CCP(=O)(O)OC[C@H]1O[C@@H](Cn2ccc(=O)[nH]c2=O)[C@H](O)[C@@H]1O | 27.4 |

Test system: not listed separately
Experiment: Toxicity in MDBK cells
Assay type: cell-based
Conditions: Bos taurus

| Compound | EC50 [µM] |
| --- | --- |
| CC(=O)OCCN(CCO)CCP(=O)(O)OC[C@H]1O[C@@H](Cn2ccc(=O)[nH]c2=O)[C@H](O)[C@@H]1O | > 250 |
| O=c1ccn(C[C@@H]2O[C@H](COP(=O)(O)CCCN3C[C@H](O)[C@@H](O)C3)[C@@H](O)[C@H]2O)c(=O)[nH]1 | > 250 |
| NCP(=O)(O)OC[C@H]1O[C@@H](n2ccc(=O)[nH]c2=O)[C@H](O)[C@@H]1O | > 250 |
| O=C1[C@@H](O)[C@H](O)C(=O)N1CCP(=O)(O)OC[C@H]1O[C@@H](Cn2ccc(=O)[nH]c2=O)[C@H](O)[C@@H]1O | > 250 |
| NCCP(=O)(O)OC[C@H]1O[C@@H](n2ccc(=O)[nH]c2=O)[C@H](O)[C@@H]1O | > 250 |
| O=c1ccn(C[C@@H]2O[C@H](COP(=O)(O)CCN3CCCC3)[C@@H](O)[C@H]2O)c(=O)[nH]1 | > 250 |
| O=c1ccn(C[C@@H]2O[C@H](COP(=O)(O)CCN3C[C@H](O)[C@@H](O)C3)[C@@H](O)[C@H]2O)c(=O)[nH]1 | > 250 |
| O=c1ccn(C[C@@H]2O[C@H](COP(=O)(O)CN3C[C@@H](O)[C@H](O)C3)[C@@H](O)[C@H]2O)c(=O)[nH]1 | > 250 |
| CCOP(=O)(CCN(CCOC(C)=O)CCOC(C)=O)OCC | > 250 |
| O=c1ccn(C[C@@H]2O[C@H](COP(=O)(O)CCN(CCO)CCO)[C@@H](O)[C@H]2O)c(=O)[nH]1 | > 250 |
| O=c1ccn(C[C@@H]2O[C@H](COP(=O)(O)COCCN3C[C@@H](O)[C@H](O)C3)[C@@H](O)[C@H]2O)c(=O)[nH]1 | > 250 |
| O=c1ccn(C[C@@H]2O[C@H](COP(=O)(O)CCNCCO)[C@@H](O)[C@H]2O)c(=O)[nH]1 | > 250 |
| CC(=O)OCCN(CCOC(C)=O)CCP(=O)(O)OC[C@H]1O[C@@H](Cn2ccc(=O)[nH]c2=O)[C@H](O)[C@@H]1O | > 250 |
| CCOP(=O)(CCNCCOC(C)=O)OCC | > 250 |

Test system: Giardia intestinalis
Experiment: Antiprotozoal activity against Giardia lamblia WB6 trophozoites after 48 hrs
Assay type: functional
Conditions: Giardia duodenalis, WB6, 48 h
How it was run: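 Trophozoites of strain WB-6 cultured anaerobically 48 h with 2-fold serial drug dilutions, triplicate wells; viability read by XTT reagent.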

| Compound | MIC [µM] |
| --- | --- |
| CC(=O)OCCN(CCO)CCP(=O)(O)OC[C@H]1O[C@@H](Cn2ccc(=O)[nH]c2=O)[C@H](O)[C@@H]1O | > 10 |
| O=c1ccn(C[C@@H]2O[C@H](COP(=O)(O)CCCN3C[C@H](O)[C@@H](O)C3)[C@@H](O)[C@H]2O)c(=O)[nH]1 | 20 (≈ 9.31 µg/mL) |
| NCP(=O)(O)OC[C@H]1O[C@@H](n2ccc(=O)[nH]c2=O)[C@H](O)[C@@H]1O | > 20 |
| O=C1[C@@H](O)[C@H](O)C(=O)N1CCP(=O)(O)OC[C@H]1O[C@@H](Cn2ccc(=O)[nH]c2=O)[C@H](O)[C@@H]1O | > 20 |
| NCCP(=O)(O)OC[C@H]1O[C@@H](n2ccc(=O)[nH]c2=O)[C@H](O)[C@@H]1O | > 10 |
| O=c1ccn(C[C@@H]2O[C@H](COP(=O)(O)CCN3CCCC3)[C@@H](O)[C@H]2O)c(=O)[nH]1 | > 20 |
| O=c1ccn(C[C@@H]2O[C@H](COP(=O)(O)CCN3C[C@H](O)[C@@H](O)C3)[C@@H](O)[C@H]2O)c(=O)[nH]1 | 0.48 (≈ 0.217 µg/mL) |
| O=c1ccn(C[C@@H]2O[C@H](COP(=O)(O)CN3C[C@@H](O)[C@H](O)C3)[C@@H](O)[C@H]2O)c(=O)[nH]1 | > 20 |
| CCOP(=O)(CCN(CCOC(C)=O)CCOC(C)=O)OCC | > 20 |
| O=c1ccn(C[C@@H]2O[C@H](COP(=O)(O)CCN(CCO)CCO)[C@@H](O)[C@H]2O)c(=O)[nH]1 | > 10 |
| O=c1ccn(C[C@@H]2O[C@H](COP(=O)(O)COCCN3C[C@@H](O)[C@H](O)C3)[C@@H](O)[C@H]2O)c(=O)[nH]1 | 20 (≈ 9.63 µg/mL) |
| O=c1ccn(C[C@@H]2O[C@H](COP(=O)(O)CCNCCO)[C@@H](O)[C@H]2O)c(=O)[nH]1 | > 20 |
| CC(=O)OCCN(CCOC(C)=O)CCP(=O)(O)OC[C@H]1O[C@@H](Cn2ccc(=O)[nH]c2=O)[C@H](O)[C@@H]1O | > 10 |
| CCOP(=O)(CCNCCOC(C)=O)OCC | > 20 |
